The record followed here is ChEMBL document CHEMBL4340532, “Design, synthesis, and biological evaluation of novel 2'-deoxy-2'-fluoro-2'-C-methyl 8-azanebularine derivatives as potent anti-HBV agents” (Bioorg Med Chem Lett, 2019).

The test system of data set [1] is Hepatitis B virus. In words: Antiviral activity against Hepatitis B virus infected in human HepG2.2.15 cells assessed as inhibition of HBeAg secretion at 20 uM supplemented with fresh medium containing compound every 3 days for 6 days and measured on day 9 by ELISA relative to control. In kind it is functional. In a few lines: (§1)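 HepG2.2.15 cells were exposed to compound for up to 9 days. The initial screen used 20 µM for 9 days, with lamivudine (20 µM) as positive control. Follow-up used 10, 20 or 40 µM sampled at days 3, 6 and 9. HBsAg and HBeAg were quantified in culture supernatant by ELISA and compared with a no-drug control. Results are mean ± SD of three experiments.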
On the technique in general: ELISA stands for enzyme-linked immunosorbent assay.

A short description of data set [2]: Cytotoxicity against human HepG2 cells supplemented with fresh medium containing compound every 3 days for 9 days measured post-last dose by MTT assay. In kind it is cell-based. The essentials: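 HepG2 cells were exposed to compound for 3 or 9 days and viability was read by MTT assay. CC50 is the concentration causing 50% cytotoxicity. Results are mean ± SD of three experiments.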
In general terms: Tetrazolium assays rely on reduction of a dye to a coloured formazan, in cell work by metabolically active cells.

Data set [3] deals with Hepatitis B virus. Briefly: Antiviral activity against Hepatitis B virus infected in human HepG2.2.15 cells assessed as inhibition of HBsAg secretion at 20 uM supplemented with fresh medium containing compound every 3 days for 6 days and measured on day 9 by ELISA relative to control. Format: functional. The essentials:
as §1

Data set [4] deals with Hepatitis B virus. In words: Antiviral activity against Hepatitis B virus infected in human HepG2.2.15 cells assessed as inhibition of extracellular HBV DNA replication at 20 uM supplemented with fresh medium containing compound every 3 days for 6 days measured post-last dose by FQ-PCR analysis relative to control. In kind it is functional. In a few lines:
(§2)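 HepG2.2.15 cultures were treated at 10, 20 or 40 µM for 3, 6 and 9 days. Both intracellular and extracellular HBV DNA levels were then determined and compared with untreated cells.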

The subject of data set [5] is Hepatitis B virus. In words: Antiviral activity against lamivudine-resistant Hepatitis B virus harboring L180M/M204V mutant infected in human HepG2.2.15 cells assessed as inhibition of extracellular HBV DNA replication at 20 uM supplemented with fresh medium containing compound every 3 days for 9 days measured post-last dose by FQ-PCR analysis relative to control. Format: functional. The essentials: (§3)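 Lamivudine-resistant cell line transfected with the L180M/M204V mutant, exposed to 10, 20 or 40 µM for 3, 6 or 9 days. Intracellular and extracellular HBV DNA levels measured.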

For data set [6], the system named is Hepatitis B virus. Briefly: Antiviral activity against lamivudine-resistant Hepatitis B virus harboring L180M/M204V mutant infected in human HepG2.2.15 cells assessed as inhibition of extracellular HBV DNA replication at 20 uM supplemented with fresh medium containing compound every 3 days for 6 days measured post-last dose by FQ-PCR analysis relative to control. Format: functional. In a few lines: as §3

The test system of data set [7] is Hepatitis B virus. Briefly: Antiviral activity against Hepatitis B virus infected in human HepG2.2.15 cells assessed as inhibition of extracellular HBV DNA replication at 20 uM supplemented with fresh medium containing compound every 3 days for 9 days measured post-last dose by FQ-PCR analysis relative to control. In kind it is functional. The essentials:
as §2

In data set [8] the test system is Hepatitis B virus. In words: Antiviral activity against lamivudine-resistant Hepatitis B virus harboring L180M/M204V mutant infected in human HepG2.2.15 cells assessed as inhibition of intracellular HBV DNA replication at 20 uM supplemented with fresh medium containing compound every 3 days for 9 days measured post-last dose by FQ-PCR analysis relative to control. Format: functional. In a few lines: as §3

Data set [9] deals with Hepatitis B virus. In words: Antiviral activity against lamivudine-resistant Hepatitis B virus harboring L180M/M204V mutant infected in human HepG2.2.15 cells assessed as inhibition of intracellular HBV DNA replication at 20 uM supplemented with fresh medium containing compound every 3 days for 6 days measured post-last dose by FQ-PCR analysis relative to control. Format: functional. The essentials: as §3

The test system of data set [10] is Hepatitis B virus. Briefly: Antiviral activity against lamivudine-resistant Hepatitis B virus harboring L180M/M204V mutant infected in human HepG2.2.15 cells assessed as inhibition of intracellular HBV DNA replication at 20 uM measured on day 3 by FQ-PCR analysis relative to control. To be noted: HepG2.2.15, 72 h. In kind it is functional. The essentials: as §3

For data set [11], the system named is Hepatitis B virus. In words: Antiviral activity against Hepatitis B virus infected in human HepG2.2.15 cells assessed as inhibition of extracellular HBV DNA replication at 20 uM measured on day 3 by FQ-PCR analysis relative to control. Format: functional. To be noted: HepG2.2.15, 72 h. The essentials: as §2
The subject of data set [12] is Hepatitis B virus. Briefly: Antiviral activity against Hepatitis B virus infected in human HepG2.2.15 cells assessed as inhibition of intracellular HBV DNA replication at 20 uM supplemented with fresh medium containing compound every 3 days for 6 days measured post-last dose by FQ-PCR analysis relative to control. In kind it is functional. In a few lines: as §2
Data set [13] deals with Hepatitis B virus. In words: Antiviral activity against Hepatitis B virus infected in human HepG2.2.15 cells assessed as inhibition of intracellular HBV DNA replication at 20 uM measured on day 3 by FQ-PCR analysis relative to control. Format: functional. To be noted: HepG2.2.15, 72 h. In a few lines:
as §2

The subject of data set [14] is Hepatitis B virus. Briefly: Antiviral activity against lamivudine-resistant Hepatitis B virus harboring L180M/M204V mutant infected in human HepG2.2.15 cells assessed as inhibition of extracellular HBV DNA replication at 20 uM measured on day 3 by FQ-PCR analysis relative to control. Format: functional. The note with it: HepG2.2.15, 72 h. In a few lines:
as §3

The test system of data set [15] is Hepatitis B virus. Briefly: Antiviral activity against Hepatitis B virus infected in human HepG2.2.15 cells assessed as inhibition of intracellular HBV DNA replication at 20 uM supplemented with fresh medium containing compound every 3 days for 9 days measured post-last dose by FQ-PCR analysis relative to control. In kind it is functional. In a few lines: as §2

The structures appear in SMILES notation. Where only a bound is given, the exact number is not on record here.

As for `CNc1ncnc2c1nnn2[C@@H]1O[C@H](CO)[C@@H](O)[C@@]1(C)F`, the “inhibition (INH)” value in the data set on Hepatitis B virus [1] stood at 24.4%; in the data set with Hepatitis B virus [3], 20.1%. The molecule further yielded a CC50 at 216 h in data set [2] above 600 µM.

In the case of `C[C@@]1(F)[C@H](O)[C@@H](CO)O[C@H]1n1nnc2c(NC3CC3)ncnc21`, the “inhibition (INH)” value came out at 16.7% with Hepatitis B virus [1] and 11.4% in the data set on Hepatitis B virus [3]. Besides, in data set [2], the half-maximal cytotoxic concentration (CC50) at 216 h is above 600 µM.

`C[C@@]1(F)[C@H](O)[C@@H](CO)O[C@H]1n1nnc2c(NCc3ccccc3)ncnc21`: the entries for the “inhibition (INH)” value in the data set on Hepatitis B virus [1] and in the data set on Hepatitis B virus [3] were 11.9% and 8.5%, respectively. This molecule came in with a CC50 at 216 h in data set [2] above 600 µM.

`CCCCNc1ncnc2c1nnn2[C@@H]1O[C@H](CO)[C@@H](O)[C@@]1(C)F`: the entries for the “inhibition (INH)” value with Hepatitis B virus [1] and with Hepatitis B virus [3] were 11.6% and 17%, respectively. The same molecule gave a half-maximal cytotoxic concentration (CC50) at 216 h in [2] above 600 µM.

Consider `C[C@@]1(F)[C@H](O)[C@@H](CO)O[C@H]1n1nnc2c(=O)[nH]cnc21`, for which the “inhibition (INH)” value in the data set on Hepatitis B virus [1] is given as 7.4%; with Hepatitis B virus [3] it was 8.5%. Besides, the CC50 at 216 h in [2] is above 600 µM.

On to `C[C@@]1(F)[C@H](O)[C@@H](CO)O[C@H]1n1nnc2c(N)ncnc21`, for which the “inhibition (INH)” value in the data set with Hepatitis B virus [1] came out at 10%; in the data set on Hepatitis B virus [3], 9.9%. For the same molecule, the CC50 at 216 h in data set [2] is above 600 µM.

For the molecule `Nc1ccn([C@@H]2CS[C@H](CO)O2)c(=O)n1` [LAMIVUDINE], the “inhibition (INH)” value was 54.1% in the data set on Hepatitis B virus [4]; 19.3% with Hepatitis B virus [5]; 8.4% in the data set on Hepatitis B virus [6]; 78.6% in the data set on Hepatitis B virus [7]; 11.2% in the data set on Hepatitis B virus [8]; 39.6% in the data set on Hepatitis B virus [1]. In addition, the “inhibition (INH)” value is reported as 7.9% in the data set with Hepatitis B virus [9], 42.4% in the data set with Hepatitis B virus [3], 69.7% with Hepatitis B virus [12] and 77.9% in the data set with Hepatitis B virus [15]. The inhibition at 20 µM was found to be 6.3% with Hepatitis B virus [10], 32.7% in the data set on Hepatitis B virus [11], 47.4% in the data set on Hepatitis B virus [13] and 4.1% in the data set on Hepatitis B virus [14].

Turning to `C[C@@]1(F)[C@H](O)[C@@H](CO)O[C@H]1n1nnc2c(Nc3ccccc3)ncnc21`, the figures for the “inhibition (INH)” value in the data set on Hepatitis B virus [1] and in the data set on Hepatitis B virus [3] were 17.7% and 14.8%, respectively. This molecule yielded a half-maximal cytotoxic concentration (CC50) at 216 h in data set [2] of 501 µM.

As usually defined, the CC50 is the concentration giving 50% cytotoxicity. Broadly, the inhibition is the change of the read-out against control, counted positive when it falls.
